# According to ChEMBL document CHEMBL2346629, “Discovery and characterization of novel allosteric FAK inhibitors” (Eur J Med Chem, 2013):
# Assays:
# [1] = target: Epidermal growth factor receptor (Homo sapiens) (UniProt P00533); experiment: Inhibition of EGFR (unknown origin) using [gamma-33P]ATP assessed as residual activity at 3 uM
# Outline: (§1)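 Reaction Biology HotSpot radiometric profiling panel of 288 kinases (261 wild-type, 27 mutant). Kinase activity was read out by incorporation of [γ-33P]ATP.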
# [2] = target: Testis-specific serine/threonine-protein kinase 1 (Homo sapiens) (UniProt Q9BXA7); experiment: Inhibition of STK22D (unknown origin) using [gamma-33P]ATP assessed as residual activity at 3 uM
# [3] = test system: MAP kinase-interacting serine/threonine-protein kinase 1 (Homo sapiens), Q9BUB5 [T385D]; experiment: Inhibition of MNK1 T385D mutant (unknown origin) using [gamma-33P]ATP assessed as residual activity at 3 uM
# MAP kinase-interacting serine/threonine-protein kinase 1 (Homo sapiens), Q9BUB5 [T385D], sequence (Q9BUB5 whole entry T385D): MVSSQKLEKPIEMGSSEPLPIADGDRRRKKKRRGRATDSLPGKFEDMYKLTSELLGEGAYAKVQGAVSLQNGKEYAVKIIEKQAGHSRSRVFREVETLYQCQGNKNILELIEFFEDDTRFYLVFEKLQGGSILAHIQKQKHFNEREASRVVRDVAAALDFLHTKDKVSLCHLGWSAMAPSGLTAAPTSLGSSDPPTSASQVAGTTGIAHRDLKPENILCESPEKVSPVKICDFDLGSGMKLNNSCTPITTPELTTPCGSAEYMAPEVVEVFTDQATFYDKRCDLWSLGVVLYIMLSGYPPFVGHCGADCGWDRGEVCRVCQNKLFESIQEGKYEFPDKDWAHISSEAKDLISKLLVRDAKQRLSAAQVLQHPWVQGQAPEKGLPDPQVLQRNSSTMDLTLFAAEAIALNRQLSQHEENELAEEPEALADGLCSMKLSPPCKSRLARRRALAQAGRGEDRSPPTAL
# Outline: (§2)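 Contract radiometric panel screen of 288 kinases (261 wild-type, 27 mutant). Inhibition was read by [gamma-33P]ATP radioactivity incorporation.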
# [4] = target: 3-phosphoinositide-dependent protein kinase 1 (Homo sapiens) (UniProt O15530); experiment: Inhibition of PDK1 (unknown origin) using [gamma-33P]ATP assessed as residual activity at 3 uM
# [5] = target: Tyrosine-protein kinase Mer (Homo sapiens) (UniProt Q12866); experiment: Inhibition of c-MER (unknown origin) using [gamma-33P]ATP assessed as residual activity at 3 uM
# [6] = target: Protein kinase C alpha type (Homo sapiens) (UniProt P17252); experiment: Inhibition of PKCa (unknown origin) using [gamma-33P]ATP assessed as residual activity at 3 uM
# [7] = target: Ephrin type-A receptor 2 (Homo sapiens) (UniProt P29317); experiment: Inhibition of EPHA2 (unknown origin) using [gamma-33P]ATP assessed as residual activity at 3 uM; outline: as §1
# [8] = target: PAS domain-containing serine/threonine-protein kinase (Homo sapiens) (UniProt Q96RG2); experiment: Inhibition of PASK (unknown origin) using [gamma-33P]ATP assessed as residual activity at 3 uM
# [9] = target: Megakaryocyte-associated tyrosine-protein kinase (Homo sapiens) (UniProt P42679); experiment: Inhibition of CTK (unknown origin) using [gamma-33P]ATP assessed as residual activity at 3 uM; outline: as §1
# Megakaryocyte-associated tyrosine-protein kinase (Homo sapiens), sequence (P42679 whole entry): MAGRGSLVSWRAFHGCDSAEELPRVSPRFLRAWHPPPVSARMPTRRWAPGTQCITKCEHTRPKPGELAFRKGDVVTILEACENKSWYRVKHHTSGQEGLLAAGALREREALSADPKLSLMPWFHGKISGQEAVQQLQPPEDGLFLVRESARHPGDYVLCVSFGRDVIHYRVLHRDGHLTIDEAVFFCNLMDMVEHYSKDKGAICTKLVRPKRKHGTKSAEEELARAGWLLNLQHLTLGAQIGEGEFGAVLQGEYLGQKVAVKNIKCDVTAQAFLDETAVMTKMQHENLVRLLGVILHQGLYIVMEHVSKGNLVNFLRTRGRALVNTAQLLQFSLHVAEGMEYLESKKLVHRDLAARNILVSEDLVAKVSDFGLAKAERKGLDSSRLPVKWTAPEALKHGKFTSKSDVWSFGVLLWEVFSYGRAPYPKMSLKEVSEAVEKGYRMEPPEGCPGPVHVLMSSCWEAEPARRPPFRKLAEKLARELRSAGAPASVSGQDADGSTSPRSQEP
# [10] = target: Serine/threonine-protein kinase Nek7 (Homo sapiens) (UniProt Q8TDX7); experiment: Inhibition of NEK7 (unknown origin) using [gamma-33P]ATP assessed as residual activity at 3 uM
# [11] = target: Serine/threonine-protein kinase D2 (Homo sapiens) (UniProt Q9BZL6); experiment: Inhibition of PKD2 (unknown origin) using [gamma-33P]ATP assessed as residual activity at 3 uM
# [12] = target: Serine/threonine-protein kinase pim-2 (Homo sapiens) (UniProt Q9P1W9); experiment: Inhibition of PIM2 (unknown origin) using [gamma-33P]ATP assessed as residual activity at 3 uM
# Serine/threonine-protein kinase pim-2 (Homo sapiens), sequence (Q9P1W9 whole entry, looked up): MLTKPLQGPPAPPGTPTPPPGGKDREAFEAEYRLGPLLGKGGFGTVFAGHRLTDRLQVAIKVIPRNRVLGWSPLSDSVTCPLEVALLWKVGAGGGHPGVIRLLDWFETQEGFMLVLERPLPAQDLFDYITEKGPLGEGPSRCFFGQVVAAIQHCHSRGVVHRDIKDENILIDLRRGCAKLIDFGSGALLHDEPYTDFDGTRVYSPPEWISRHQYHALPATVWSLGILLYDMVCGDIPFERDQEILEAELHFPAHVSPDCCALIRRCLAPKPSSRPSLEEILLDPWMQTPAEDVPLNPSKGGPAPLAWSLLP
# [13] = target: Serine/threonine-protein kinase VRK1 (Homo sapiens) (UniProt Q99986); experiment: Inhibition of VRK1 (unknown origin) using [gamma-33P]ATP assessed as residual activity at 3 uM
# [14] = target: Serine/threonine-protein kinase pim-1 (Homo sapiens) (UniProt P11309); experiment: Inhibition of PIM1 (unknown origin) using [gamma-33P]ATP assessed as residual activity at 3 uM
# [15] = target: Calcium/calmodulin-dependent protein kinase type II subunit beta (Homo sapiens) (UniProt Q13554); experiment: Inhibition of CAMK2b (unknown origin) using [gamma-33P]ATP assessed as residual activity at 3 uM
# Calcium/calmodulin-dependent protein kinase type II subunit beta (Homo sapiens), sequence (Q13554 whole entry): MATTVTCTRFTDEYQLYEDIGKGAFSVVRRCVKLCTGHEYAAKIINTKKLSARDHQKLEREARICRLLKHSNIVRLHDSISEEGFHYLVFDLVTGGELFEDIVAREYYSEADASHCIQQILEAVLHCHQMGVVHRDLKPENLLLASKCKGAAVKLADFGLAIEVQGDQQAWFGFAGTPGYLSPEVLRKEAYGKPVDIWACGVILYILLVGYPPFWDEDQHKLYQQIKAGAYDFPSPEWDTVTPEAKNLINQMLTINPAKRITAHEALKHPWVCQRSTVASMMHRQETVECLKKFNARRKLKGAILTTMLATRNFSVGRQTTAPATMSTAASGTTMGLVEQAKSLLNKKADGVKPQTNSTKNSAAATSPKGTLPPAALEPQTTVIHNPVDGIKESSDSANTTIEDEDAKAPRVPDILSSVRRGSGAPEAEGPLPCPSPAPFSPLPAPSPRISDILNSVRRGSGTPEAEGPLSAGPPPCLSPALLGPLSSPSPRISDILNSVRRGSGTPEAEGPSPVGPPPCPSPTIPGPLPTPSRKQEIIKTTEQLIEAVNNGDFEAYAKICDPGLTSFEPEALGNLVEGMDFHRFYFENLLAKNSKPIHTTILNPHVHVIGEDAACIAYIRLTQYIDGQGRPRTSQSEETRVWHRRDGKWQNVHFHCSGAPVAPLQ
# Outline: (§3)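 Radiometric profiling across 288 kinases (261 wild-type, 27 mutant), run as an outsourced service. Inhibition read out as [gamma-33P]ATP incorporation into substrate.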
# [16] = target: Dual specificity protein kinase TTK (Homo sapiens) (UniProt P33981); experiment: Inhibition of TTK (unknown origin) using [gamma-33P]ATP assessed as residual activity at 3 uM
# [17] = target: Tyrosine-protein kinase JAK2 (Homo sapiens) (UniProt O60674); experiment: Inhibition of JAK2 (unknown origin) using [gamma-33P]ATP assessed as residual activity at 3 uM
# Tyrosine-protein kinase JAK2 (Homo sapiens), sequence (O60674 whole entry): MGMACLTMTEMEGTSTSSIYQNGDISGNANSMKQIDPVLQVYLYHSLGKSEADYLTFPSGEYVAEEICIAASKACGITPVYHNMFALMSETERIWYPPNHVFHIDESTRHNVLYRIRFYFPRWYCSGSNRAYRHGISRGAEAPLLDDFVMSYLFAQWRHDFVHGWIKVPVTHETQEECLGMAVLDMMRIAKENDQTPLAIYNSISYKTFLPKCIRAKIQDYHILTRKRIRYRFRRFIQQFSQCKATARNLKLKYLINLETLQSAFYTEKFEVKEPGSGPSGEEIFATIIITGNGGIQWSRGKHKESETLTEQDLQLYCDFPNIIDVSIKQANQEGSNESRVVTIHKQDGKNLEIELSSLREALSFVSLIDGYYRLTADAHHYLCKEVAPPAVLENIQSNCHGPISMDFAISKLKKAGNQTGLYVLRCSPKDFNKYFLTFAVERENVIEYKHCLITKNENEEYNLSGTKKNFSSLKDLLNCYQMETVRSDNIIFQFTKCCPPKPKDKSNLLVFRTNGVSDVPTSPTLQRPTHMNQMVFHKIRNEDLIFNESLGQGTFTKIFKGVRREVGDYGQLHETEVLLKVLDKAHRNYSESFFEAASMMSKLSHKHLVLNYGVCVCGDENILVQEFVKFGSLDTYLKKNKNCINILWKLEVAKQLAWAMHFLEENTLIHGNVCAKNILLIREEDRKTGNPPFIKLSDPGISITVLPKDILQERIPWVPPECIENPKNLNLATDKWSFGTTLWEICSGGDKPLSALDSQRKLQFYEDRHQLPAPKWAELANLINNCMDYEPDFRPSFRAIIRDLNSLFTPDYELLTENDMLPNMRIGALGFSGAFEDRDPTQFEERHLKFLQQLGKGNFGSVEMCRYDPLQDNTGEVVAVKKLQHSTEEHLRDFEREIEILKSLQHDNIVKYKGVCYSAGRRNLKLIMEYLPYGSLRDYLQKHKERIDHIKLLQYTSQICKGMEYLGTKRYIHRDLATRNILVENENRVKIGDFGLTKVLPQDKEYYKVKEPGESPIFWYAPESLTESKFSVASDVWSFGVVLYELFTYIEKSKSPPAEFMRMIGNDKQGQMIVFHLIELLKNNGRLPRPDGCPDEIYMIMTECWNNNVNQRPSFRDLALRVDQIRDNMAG
# Outline: (§4)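 Radiometric kinase profiling service covering 288 kinases (261 wild-type, 27 mutant). Inhibition was read as incorporation from [γ-³³P]ATP.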
# [18] = test system: Tyrosine-protein kinase ABL1 (Homo sapiens), P00519 [H396P]; experiment: Inhibition of ABL1 H396P mutant (unknown origin) using [gamma-33P]ATP assessed as residual activity at 3 uM; outline: as §3
# [19] = target: Calcium/calmodulin-dependent protein kinase kinase 2 (Homo sapiens) (UniProt Q96RR4); experiment: Inhibition of CAMKK2 (unknown origin) using [gamma-33P]ATP assessed as residual activity at 3 uM; outline: as §3
# [20] = target: Protein kinase C beta type (Homo sapiens) (UniProt P05771); experiment: Inhibition of PKCb1 (unknown origin) using [gamma-33P]ATP assessed as residual activity at 3 uM
# Protein kinase C beta type (Homo sapiens), sequence (P05771 2-671 limits assumed): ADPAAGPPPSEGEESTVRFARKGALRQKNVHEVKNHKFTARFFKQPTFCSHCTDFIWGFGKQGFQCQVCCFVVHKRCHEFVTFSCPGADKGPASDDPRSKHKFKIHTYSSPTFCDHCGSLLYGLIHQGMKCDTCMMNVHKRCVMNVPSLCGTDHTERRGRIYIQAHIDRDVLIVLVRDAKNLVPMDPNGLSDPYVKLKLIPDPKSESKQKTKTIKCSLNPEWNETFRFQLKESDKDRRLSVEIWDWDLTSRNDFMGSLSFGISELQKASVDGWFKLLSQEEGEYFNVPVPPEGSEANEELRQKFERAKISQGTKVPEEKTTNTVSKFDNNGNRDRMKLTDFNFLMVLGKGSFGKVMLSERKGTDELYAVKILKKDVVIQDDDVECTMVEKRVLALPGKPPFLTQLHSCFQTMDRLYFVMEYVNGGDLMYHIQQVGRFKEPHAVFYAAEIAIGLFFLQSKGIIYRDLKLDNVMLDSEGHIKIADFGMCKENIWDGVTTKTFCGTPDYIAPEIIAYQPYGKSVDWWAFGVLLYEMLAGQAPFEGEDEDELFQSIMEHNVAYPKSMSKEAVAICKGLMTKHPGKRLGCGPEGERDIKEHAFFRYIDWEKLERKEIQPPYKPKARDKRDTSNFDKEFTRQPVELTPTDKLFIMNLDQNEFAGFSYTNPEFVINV
# [21] = target: Proto-oncogene tyrosine-protein kinase ROS (Homo sapiens) (UniProt P08922); experiment: Inhibition of ROS (unknown origin) using [gamma-33P]ATP assessed as residual activity at 3 uM
# [22] = target: Maternal embryonic leucine zipper kinase (Homo sapiens) (UniProt Q14680); experiment: Inhibition of MELK (unknown origin) using [gamma-33P]ATP assessed as residual activity at 3 uM; outline: as §2
# [23] = target: Protein kinase C eta type (Homo sapiens) (UniProt P24723); experiment: Inhibition of PKCeta (unknown origin) using [gamma-33P]ATP assessed as residual activity at 3 uM
# [24] = target: Ribosomal protein S6 kinase alpha-2 (Homo sapiens) (UniProt Q15349); experiment: Inhibition of RSK3 (unknown origin) using [gamma-33P]ATP assessed as residual activity at 3 uM
# [25] = test system: Mast/stem cell growth factor receptor Kit (Homo sapiens), P10721 [D816V]; experiment: Inhibition of c-Kit D816V mutant (unknown origin) using [gamma-33P]ATP assessed as residual activity at 3 uM
# [26] = test system: Tyrosine-protein kinase ABL1 (Homo sapiens), P00519 [Q252H]; experiment: Inhibition of ABL1 Q252H mutant (unknown origin) using [gamma-33P]ATP assessed as residual activity at 3 uM; outline: as §3
# [27] = target: TGF-beta receptor type-1 (Homo sapiens) (UniProt P36897); experiment: Inhibition of ALK5 (unknown origin) using [gamma-33P]ATP assessed as residual activity at 3 uM; outline: as §3
# TGF-beta receptor type-1 (Homo sapiens), sequence (P36897 whole entry): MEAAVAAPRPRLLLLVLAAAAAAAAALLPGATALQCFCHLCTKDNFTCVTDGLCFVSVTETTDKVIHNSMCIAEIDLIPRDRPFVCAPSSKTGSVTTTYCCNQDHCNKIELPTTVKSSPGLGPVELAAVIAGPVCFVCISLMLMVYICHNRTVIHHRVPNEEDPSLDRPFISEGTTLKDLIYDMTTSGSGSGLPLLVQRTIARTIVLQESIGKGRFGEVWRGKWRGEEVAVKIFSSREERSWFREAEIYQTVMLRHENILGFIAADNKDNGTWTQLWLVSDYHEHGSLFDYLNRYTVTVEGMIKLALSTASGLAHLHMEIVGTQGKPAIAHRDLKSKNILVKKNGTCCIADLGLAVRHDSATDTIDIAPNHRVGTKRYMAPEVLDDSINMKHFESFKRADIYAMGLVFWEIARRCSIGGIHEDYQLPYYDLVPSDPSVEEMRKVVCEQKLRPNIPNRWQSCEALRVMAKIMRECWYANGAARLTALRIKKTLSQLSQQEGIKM
# [28] = target: MAP kinase-activated protein kinase 5 (Homo sapiens) (UniProt Q8IW41); experiment: Inhibition of MAPKAPK5 (unknown origin) using [gamma-33P]ATP assessed as residual activity at 3 uM; outline: as §4
# [29] = target: BDNF/NT-3 growth factors receptor (Homo sapiens) (UniProt Q16620); experiment: Inhibition of TRKB (unknown origin) using [gamma-33P]ATP assessed as residual activity at 3 uM
# BDNF/NT-3 growth factors receptor (Homo sapiens), sequence (Q16620 32-822 limits assumed): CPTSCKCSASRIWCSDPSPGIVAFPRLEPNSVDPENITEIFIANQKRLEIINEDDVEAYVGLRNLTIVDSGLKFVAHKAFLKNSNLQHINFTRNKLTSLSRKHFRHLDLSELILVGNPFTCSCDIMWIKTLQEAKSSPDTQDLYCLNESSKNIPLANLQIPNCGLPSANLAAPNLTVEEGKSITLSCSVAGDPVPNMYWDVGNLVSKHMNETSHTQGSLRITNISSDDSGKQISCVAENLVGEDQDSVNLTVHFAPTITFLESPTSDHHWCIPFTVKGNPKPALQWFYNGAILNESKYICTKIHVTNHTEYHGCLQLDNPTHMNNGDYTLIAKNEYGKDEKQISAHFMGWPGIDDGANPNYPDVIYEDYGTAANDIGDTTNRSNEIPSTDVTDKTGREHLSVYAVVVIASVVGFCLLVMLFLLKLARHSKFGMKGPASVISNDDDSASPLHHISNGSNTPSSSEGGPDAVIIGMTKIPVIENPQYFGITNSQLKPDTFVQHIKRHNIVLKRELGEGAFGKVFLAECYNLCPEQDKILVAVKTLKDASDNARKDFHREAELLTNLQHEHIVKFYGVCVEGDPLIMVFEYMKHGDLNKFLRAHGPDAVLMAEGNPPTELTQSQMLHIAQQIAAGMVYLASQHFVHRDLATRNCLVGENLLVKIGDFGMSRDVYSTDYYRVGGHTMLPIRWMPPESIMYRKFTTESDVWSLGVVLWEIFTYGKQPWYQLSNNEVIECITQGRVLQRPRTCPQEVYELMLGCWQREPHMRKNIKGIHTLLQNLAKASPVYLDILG
# [30] = target: Tyrosine-protein kinase Yes (Homo sapiens, UniProt P07947); experiment: Inhibition of YES (unknown origin) using [gamma-33P]ATP assessed as residual activity at 3 uM
# [31] = target: Ephrin type-A receptor 3 (Homo sapiens) (UniProt P29320); experiment: Inhibition of EPHA3 (unknown origin) using [gamma-33P]ATP assessed as residual activity at 3 uM; outline: as §1
compound,measurement,setting,value
CCc1ccc(-c2ccc3c(c2)-c2[nH]ncc2S(=O)(=O)N3C)cc1,Activity,[1],97%
same,Activity,[2],87%
same,Activity,[3],86%
same,Activity,[4],95%
same,Activity,[5],86%
same,Activity,[6],86%
same,Activity,[7],90%
same,Activity,[8],95%
same,Activity,[9],96%
same,Activity,[10],101%
same,Activity,[11],98%
same,Activity,[12],101%
same,Activity,[13],81%
same,Activity,[14],96%
same,Activity,[15],90%
same,Activity,[16],74%
same,Activity,[17],103%
same,Activity,[18],71%
same,Activity,[19],65%
same,Activity,[20],101%
same,Activity,[21],95%
same,Activity,[22],76%
same,Activity,[23],93%
same,Activity,[24],97%
same,Activity,[25],36%
same,Activity,[26],60%
same,Activity,[27],89%
same,Activity,[28],87%
same,Activity,[29],101%
same,Activity,[30],29%
same,Activity,[31],97%
